Experimental data pooled from the literature.
Lines come from different studies, so protocols differ.
Target: TGF-beta receptor type-1 (TGFBR1, Homo sapiens, UniProt P36897)

| SMILES | effect on | action | technique | tested at | quantity | value |
| --- | --- | --- | --- | --- | --- | --- |
| COc1cc(Cl)c(C(=O)N[C@@H](CN[C@H]2CC[C@@H](N)CC2)Cc2ccc(C#N)cc2)cc1-c1ccc(CN[C@H](C)c2ccc(C)cc2)o1 | enzyme activity | inhibitor |  | 1 µM | remaining activity | 103% |
| CSc1cccnc1N1CCN(Cc2nc3ccccc3[nH]2)CC1 | cell-free assay |  | competition with immobilised ligand | 1 µM | remaining binding | 100% |
| COc1cccc(F)c1Cn1cnc(-c2ccncc2)c1-c1ccc(F)cc1 | cell-free assay |  | TR-FRET | 1 µM | inhibition | 19% |
| O=C(Nc1cnn(-c2csc(C(=O)NC3COC3)c2)c1)Nc1c(F)cccc1Cl | enzyme activity | inhibitor |  | 5 µM | remaining activity | 97.4% |
| Cc1cc(NC(=O)c2cccc3cc(-c4cccc5[nH]nc(N)c45)ccc23)ccc1F | enzyme activity | inhibitor |  | 0.1 µM | activity vs control | 120% |
| COc1cc2ncnc(Nc3ccc(F)c(Cl)c3)c2cc1OCCCN1CCOCC1 | cell-free assay |  |  | 0.5 µM | remaining signal | 99.6% |
| Fc1ccc(-c2ncn(-c3ccccc3)c2-c2ccncc2)cc1 | cell-free assay |  | TR-FRET | 1 µM | inhibition | 31% |
| COc1cc(-c2cc(-c3ccc(N4CCNCC4)cc3)cnc2C)cc(OC)c1OC | enzyme activity | inhibitor |  | 0.1 µM | inhibition | 3% |
| Fc1ccc(-c2c(-c3ccncc3)ncn2-c2ccc(-c3ccccc3)cc2)cc1 | cell-free assay |  | TR-FRET | 1 µM | inhibition | 21% |
| O=C1Nc2ccc(Cl)cc2C1=Cc1cc(Cl)c(O)c(Cl)c1 | cell-free assay |  |  | 0.5 µM | remaining signal | 102% |
| CS(=O)(=O)Nc1cccc(-c2csc(NC(=O)CSc3nc4nccnc4c(=O)n3CCc3ccccc3)n2)c1 | enzyme activity | inhibitor |  | 10 µM | inhibition | 5% |
| Cc1cnc(NC2CCOCC2)nc1-n1cnc(C(=O)NC(CN)c2cc(F)cc(Cl)c2)c1 (stereo not shown) | enzyme activity | inhibitor | radiometric | 1 µM | remaining activity | 98% |
| COc1cc(Nc2cnc(C#N)c(O[C@H](C)CN(C)C)n2)ncc1-c1cnn(C)c1 | enzyme activity | inhibitor | radiometric | 1 µM | remaining activity | 122% |
| NS(=O)(=O)c1cc(NC(=O)C2(c3ccccc3Cl)CC2)ccc1Oc1cccc(Cl)c1 | cell-free assay |  | competition with immobilised ligand | 1 µM | remaining binding | 82% |
| Cc1ccc(NC(=O)c2ccc(CN3CCN(C)CC3)cc2)cc1Nc1nc(-c2cccnc2)cs1 | cell-free assay |  |  | 0.5 µM | remaining signal | 98.5% |
| CO[C@@H](C)c1c(Nc2ccc([C@@H](N(C)C(=O)C3CCS(=O)(=O)CC3)C(F)(F)F)cc2)cnc2cc(Cl)nn12 | cell-free assay |  | competition with immobilised ligand | 1 µM | remaining binding | 95% |
| C=CC(=O)Nc1cc(Nc2nccc(Nc3cc(Cl)c(F)cc3C(C)(C)O)n2)c(OC)cc1N1CC[C@@H](N(C)C)C1 | enzyme activity | inhibitor |  | 1 µM | inhibition | 42% |
| CCOC(=O)c1cc2cc(-c3cc(C(=O)NCc4ccc(C(=O)O)cc4)nn3C)ccc2[nH]1 | cell-free assay |  | competition with immobilised ligand | 0.1 µM | remaining binding | 100% |
| N#CCCc1ccc2c(c1)-c1[nH]c3ccc([N+](=O)[O-])cc3c1CC(=O)N2 | cell-free assay |  |  | 0.5 µM | remaining signal | 103% |
| COc1ccc2c(c1)O[C@@H](c1ccc(OC)c(OC)c1)C[C@H]2NC(=O)C1(c2ccc3c(c2)OC(F)(F)O3)CC1 | cell-free assay |  | competition with immobilised ligand | 1 µM | remaining binding | 100% |
| Fc1ccc(-c2ncn(-c3ccc4ccccc4c3)c2-c2ccncc2)cc1 | cell-free assay |  | TR-FRET | 1 µM | inhibition | 14% |
| O=C(NS(=O)(=O)c1ccc(NCC2CCOCC2)c([N+](=O)[O-])c1)c1ccc(N2CCN(Cc3ccc(C(F)(F)F)cc3-c3ccc(Cl)cc3)CC2)cc1Oc1cnc2[nH]ccc2c1 | cell-free assay |  | competition with immobilised ligand | 1 µM | remaining binding | 93% |
| CC(C)(C)c1nc(-c2cccc(NS(=O)(=O)c3c(F)cccc3F)c2F)c(-c2ccnc(N)n2)s1 | enzyme activity | inhibitor | radiometric | 1 µM | remaining activity | 22% |
| CCCOc1ccc([C@@H]2[C@@H](C(=O)O)[C@H](c3ccc4c(c3)OCO4)CN2CC(=O)Nc2c(CC)cccc2CC)cc1 | cell-free assay |  | competition with immobilised ligand | 1 µM | remaining binding | 64% |
| C[S+]([O-])c1ccc(-c2nc(-c3ccncc3)c(-c3ccc(F)cc3)[nH]2)cc1 (stereo not shown) | cell-free assay |  |  | 0.5 µM | remaining signal | 101% |
| Fc1ccc(-c2c(-c3ccncc3)ncn2-c2ccccc2)cc1 | cell-free assay |  | TR-FRET | 1 µM | inhibition | 21% |
| CN(C)C(=O)Cn1cc(-c2nc(C3(c4ccc(-c5cnc(N)nc5)cc4)CC3)no2)cn1 | cell-free assay |  | competition with immobilised ligand | 1 µM | remaining binding | 97% |
| CN1CC(Oc2cnc(C#N)cc2-c2ccn3nc(NC(=O)C4CC4)cc3c2)C1 | enzyme activity | inhibitor |  | 1 µM | inhibition | -9% |
